One compound from ChEMBL document CHEMBL4049390, “Combination of amino acid/dipeptide with ligustrazine-betulinic acid as antitumor agents” (Eur J Med Chem, 2017) can be followed below.

For orientation: IC50 means the concentration that inhibits the measured activity by half. Read a high IC50 as a need for much substance.

In assay [1] the test system is HepG2. In words: Potency index, ratio of cisplatin IC50 to compound IC50 for human HepG2 cells. It is filed as functional. The method in brief: (§1)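 Ratios were calculated from MTT IC50 values (72 h exposure, A490 read-out, n = 3). Potency index = cisplatin IC50 / compound IC50. Therapeutic index = MDCK IC50 / tumour-line IC50.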
Assay [2] concerns HepG2. As to the kind of experiment: Induction of apoptosis in human HepG2 cells assessed as disruption of mitochondrial membrane potential by measuring mean fluorescence intensity at 4 uM after 72 hrs by Rh123 staining based flow cytometry (reference value: 26410). It is filed as functional. (In general: In flow cytometry, cells or beads pass a laser one at a time.)
The subject of assay [3] is HepG2. As to the kind of experiment: Induction of apoptosis in human HepG2 cells assessed as increase in intracellular calcium level by measuring mean fluorescence intensity after 72 hrs by Fluo-3AM dye based flow cytometry. It is filed as functional, cell-based. The method in brief: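 Intracellular Ca2+: HepG2 cells (1×10^5/well, 6-well) were grown 24 h, then treated at 2, 3 or 4 µM for 72 h. Cells were harvested, washed in cold PBS and resuspended in HBSS with 10 µM Fluo-3AM for 30 min at 37 °C in the dark. Flow cytometry used 488 nm excitation; the read-out is mean fluorescence intensity.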
A general note: A change in cytosolic calcium serves as a functional read-out for many receptors and channels.

In assay [4] the test system is HepG2. In words: Induction of apoptosis in human HepG2 cells after 72 hrs by Annexin-V-FITC/propidium iodide staining based flow cytometry. It is filed as functional, cell-based.
The subject of assay [5] is BGC-823. As to the kind of experiment: Antiproliferative activity against human BGC823 cells after 72 hrs by MTT assay. Particulars: BGC-823, 72 h. It is filed as functional, cell-based. The method in brief:
(§2)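 MTT assay. Log-phase cells were seeded at 3×10^3 cells/well and left overnight, then exposed to serial dilutions of compound (DMSO solutions) for 72 h in RPMI 1640 with 10% heat-inactivated FBS at 37 °C, 5% CO2. MTT (5 mg/mL, 20 µL) was added for 4 h at 37 °C and the formazan dissolved in DMSO. A490 was read. % inhibition = (1 − sample OD/control OD)×100; IC50 is the 50% growth-inhibition concentration. Triplicates, n = 3 independent experiments.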
On the technique in general: Tetrazolium dyes change colour on reduction, which living cells bring about.

The subject of assay [6] is BGC-823. In words: Potency index, ratio of cisplatin IC50 to compound IC50 for human BGC823 cells. It is filed as functional. In a few lines:
as §1

The test system of assay [7] is HepG2. In words: Induction of apoptosis in human HepG2 cells assessed as necrotic cells at 2 uM after 72 hrs by Annexin-V-FITC/propidium iodide staining based flow cytometry (reference value: 0.5%). It is filed as functional.
Assay [8] deals with HepG2. In words: Induction of apoptosis in human HepG2 cells assessed as viable cells at 2 uM after 72 hrs by Annexin-V-FITC/propidium iodide staining based flow cytometry (reference value: 93.2%). It is filed as functional. Particulars: HepG2, 72 h, read-out: Activity.
Another assay deals with HT-29. In words: Antiproliferative activity against human HT-29 cells after 72 hrs by MTT assay. It is filed as functional, cell-based. The conditions noted are these: HT-29, 72 h. In a few lines: as §2
The subject of assay [9] is HepG2. As to the kind of experiment: Induction of apoptosis in human HepG2 cells assessed as necrotic cells at 3 uM after 72 hrs by Annexin-V-FITC/propidium iodide staining based flow cytometry (reference value: 0.5%). It is filed as functional.
Assay [10] has as its system HepG2. As to the kind of experiment: Induction of apoptosis in human HepG2 cells assessed as viable cells at 4 uM after 72 hrs by Annexin-V-FITC/propidium iodide staining based flow cytometry (reference value: 93.2%). It is filed as functional. The conditions noted are these: HepG2, 72 h, read-out: Activity.
Another assay concerns A549. In words: Potency index, ratio of cisplatin IC50 to compound IC50 for human A549 cells. It is filed as functional. In a few lines:
as §1

Take `C=C(C)[C@@H]1CC[C@]2(C(=O)OCc3nc(C)c(C)nc3C)CC[C@]3(C)[C@H](CC[C@@H]4[C@@]5(C)CC[C@H](OC(=O)[C@H](C)NC(=O)CNC)C(C)(C)[C@@H]5CC[C@]43C)[C@@H]12`: the “Ratio IC50” value in the assay with HepG2 [1], in the assay with BGC-823 [6] and in the assay on A549 was 2 throughout. The Flu intensity in the assay with HepG2 [2] was 2147. The Activity result is “Dose-dependent effect” with HepG2 [3], “Dose-dependent effect” with HepG2 [4], 1.1% in the assay on HepG2 [7] and 1.2% in the assay with HepG2 [9]. Also, the IC50 in the assay with BGC-823 [5] stood at 1790 nM; in the assay with HT-29, 1700 nM. Further, the viability at 2 µM in the assay with HepG2 [8] stood at 88%. The viability at 4 µM with HepG2 [10] was 62.2%.
